Assay results as given in the EternaBench riboswitch data.

Test system: MS2 coat protein
Experiment: apparent Kd, MS2 coat protein; higher = weaker binding; RNA-MaP array; FMN 200 µM where present
Outline: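 The apparent Kd is reported as the median of filtered per-cluster binding-curve fits. To get these curves, designs transcribed by stalled E. coli RNA polymerase on Illumina sequencing-chip clusters were titrated with SNAP-549-labelled MS2 coat protein from 0.7 or 1.5 nM, doubling to 3 µM. Titrations were run without and then with constant ligand in 100 mM Tris-HCl pH 7.5, 80 mM KCl, 4 mM MgCl2, BSA, DTT, yeast tRNA and Tween-20, and green signal was normalised to red-channel RNA signal and control-cluster median Fmax.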

[1] = designed as: OFF switch for flavin mononucleotide, no ligand
[2] = ligand present: flavin mononucleotide, designed as: OFF switch for flavin mononucleotide
[3] = designed as: ON switch for flavin mononucleotide, no ligand
[4] = ligand present: flavin mononucleotide, designed as: ON switch for flavin mononucleotide

Sequence | apparent Kd [1] [nM] | apparent Kd [2] [nM] | apparent Kd [3] [nM] | apparent Kd [4] [nM]
AGAGUUGACUCAGGAUAUACGGGAAUGUGCCGCGACAUGAGGAUCACCCAUGUAGAAGGGAGAGAGAAGAAGAGAUGUAGAAGA | 56.1 | 54 |  | 
GUAUAUCACUAAGGAUAUCUGUAUUUUGUUGAAACAUGAGGAUCACCCAUGUUCAUGAAAUUAUAGGAGAAGGUAGAGAUAUAC |  |  | 4.96 | 4.57
GUGUUUGAUGAGGAUAUCGCUGUGGGUACACAGCGAGAAGGCAUUACAUGAGGAUCACCCAUGUAGUGUGGGUU | 24 | 105 |  | 
CUUUCGUGAGGAUAUCAGUAGUAAAUAAAUAAAAUUACUACUGAGAAGGCACAUGAGGAUCACCCAUGUUCCUU | 11.8 | 18.5 |  | 
AACAAUCUAUCUGAGGAUAUCAUGAAAAAAACAUGAGGAUCACCCAUGUGCAGGAAAACUGCAUAUGAGAAGGCAGAUAGAUUGC |  |  | 590 | 26.8
AAAUAGCGAGGAUAUACAUGAGGAUCACCCAUGUGGACUGAUGUCGCAUGUUUCAGUGGUAGAAGGUGCUCAAA | 136 | 299 |  | 
UGUGAACAUGAGGAUCACCCAUGUGAGGAUAUACGAGCGUGAGAAAGAUAAAACGAGCGUAGAAGGCACAAGAA | 75.1 | 102 |  | 
AUAUGAUAGAUAGGAUAUACAGUGGUUUUAUAAGUAGAAGGAUCAAAUGGGAAUUAUACAUGAGGAUCACCCAUGUUUUUGGAU |  |  | 58.6 | 40.4
AGUGUCAUCGAGAAGGCCUCAACAUGAGGAUCACCCAUGUUGUUACAUGGGAGGAUAUCGAUGAUACAGCUACGUUUCGUAGCA |  |  | 1010 | 137
GUGACGAAUGUAGGAUAUGCUGAGGAUAACUCAGCAGAAGGACAUGAGGAUCACCCAUGUAAUCCUAAUAAUAAAUAACGUCAC | 12.7 | 18.3 |  | 
GUGACGAUGUAAGGAUAUGCUGAGGAAUACUCAGCAGAAGGUACAUGAGGAUCACCCAUGUAACGUCACAAUAAUAAUAAUAAU | 13.3 | 24.1 |  | 
GAGCGGCGUACAGGAUAUCCUACAUGAGGAUCACCCAUGUCACAUUUACACGAGAACGUGUACGAGGAGAAGGGUGGGUUCGUG |  |  | 287 | 588
CGUAUAUGGGAGAAGGCAUGUCCCAAAGGGCUAUGAGGAUAUCCUAAGUGUACGCUUUGCGACAUGAGGAUCACCCAUGUAGCA |  |  | 10.5 | 6.36
AACUCGUCAGGAUAUGCGCACAGAUAAUACGCUACACAAUUGCAGAAGGGACAUGAGGAUCACCCAUGUAAAUA | 39 | 26.2 |  | 
UGUCGGAGCAGAGGAUAUUACAUGAGGAUCACCCAUGUAUGAACCAAUAGCUGGCAACAGCAAUGUAAGAAGGCUGCUCCGACA | 12.8 | 168 |  | 
CCCGCCCGCCCGCACGCGGAGCGACGAGAAGGUACACAUGAGGAUCACCCAUGUCGAGUGGGAGGUAAGGAUAUUGGACGGCGG |  |  | 106 | 93.3
AAUUAACAUGAGGAUCACCCAUGUGAGGAUAUGGUAUUACUUGGACAGCUAUGAUCUACCAGAAGGCACAUCUA | 24.4 | 44.8 |  | 
CCUAGUUGGUAAGGAUAUCCUACACUAUUCUGACCCGUGCAAGCUACAUGAGGAUCACCCAUGUAGGAGAAGGUGCGUCAACGU | 6.97 | 6.82 |  | 
GGAGCUACAACCGACGGAUAGAUGCAGGAUAUGCUCACAUGAGGAUCACCCAUGUGCUGAAACUGGCAGAAGGGUAUCACCGCC |  |  | 7.83 | 4.59

Sequence | apparent Kd [1] [nM] | apparent Kd [2] [nM] | apparent Kd [3] [nM] | apparent Kd [4] [nM]
GGCGGGCGGGAGGAUAUUCGGGCUGUUUGGCUUGGAGAAGGCUCGACAUGAGGAUCACCCAUGUUUGGGUCGCC | 16.2 | 27 |  | 
GUCCGAAGGGAGAAGGGCUAGGAGGUCCAGCUUAUGUGUGUUGCAACAUGAGGAUCACCCAUGUAGCAGGAUAUCCCUUGUACA | 54.2 | 267 |  | 
GGUUAUUGCAAGGAUAUGCUUUUUUUUUAUAUUGCAGAAGGUGCAACAUGAGGAUCACCCAUGUUGGAGGGAUU | 30.9 | 59.5 |  | 
UUUUAACAUGAGGAUCACCCAUGUGAGGAUAUCGAUUUUUUUAUUAAUAUUAAUAAAACGAGAAGGCACAUUUU | 76.2 | 75.9 |  | 
CUUUUUUUUGUGAGGAUAUACUGUUAUUAAAGUUAGUAGAAGGUACAUGAGGAUCACCCAUGUUAAUUACUUUA | 14.2 | 13.8 |  | 
CUCCUGUAAGGAUAUCUGACAAGUGACGAAAGUCACAGUUCAGAGAAGGUACAUGAGGAUCACCCAUGUAGAAC | 32.2 | 139 |  | 
GCACGAGACUAAGGAUAUGGUGUACCUACAUGUAACAUGAGGAUCACCCAUGUAGUAAGUAUGAUUCAGAAGGUAGAGACGUGC |  |  | 47.3 | 18.6
UUCACGUCAGGAUAUCCAUAUUUCCGAAAUAACGGUACUUUGGAGAAGGGACAUGAGGAUCACCCAUGUCCUCG |  | 40.1 |  | 
UCUCUUGGGCAAGGAUAUCCUGCGCGGUUCCGGUUCGUGUCUGUCACAUGAGGAUCACCCAUGUGGGAGAAGGUGCCUGCGGUU | 17.7 | 25.5 |  | 
GCUAUCGUUGUAGGAUAUGCUUGCCAAAGGCGAGCAGAAGGACAUGAGGAUCACCCAUGUCAGUGGUUGAAGAGAAGAGAUGGC | 27 | 61.5 |  | 
UGAAACUACGAGAAGGACAUGUGGUCCUUCAGUUACAUGAGGAUCACCCAUGUAGGAUAUCGUAGUUUCAGGAUCGUGAGAUCC | 32.8 | 11.7 |  | 
CUCAAACAUGAGGAUCACCCAUGUGUUGUCAUGGGAGGAUAUCCCAGUUCGUUGUCGUCGGGAGAAGGCCUAUGUC |  |  | 65 | 29.3
UGAUAGGACAGAGGAUAUACAGAUAGGAUCUACUAUCAAACAGUCCUGACAUGAGGAUCACCCAUGUAGAAGGCUGUCCUAUCU | 22.7 | 98.8 |  | 
AGCUGUGGCCGAGGAUAUACAUUCCUAAUCCAUUGCAAAUAGCGAUGGACAUGAGGAUCACCCAUGUAGAAGGCGGUCUCAGCA | 561 | 163 |  | 
AAAUUGGUAGAGGAUAUCGGAUAGGAUUUACUGCGAGAAGGCUGCACAUGAGGAUCACCCAUGUUCUGUUGGGA | 123 | 152 |  | 
AAAAAGUGAGGAUAUACGGUGUGGAGUAGACACAACCAGACGUAGAAGGCACAUGAGGAUCACCCAUGUCCAAA | 24.1 | 21.4 |  | 
GUUGUGUAAGGAGGAUAUGAGCUGAAACUCUUACAUGAGGAUCACCCAUGUCCGUAACUCAGGCAUCAGAAGGCCUAACGCAUU |  |  | 686 | 23
GUAGCAUACCGAGGAUAUCUAUCCCGGAAACGGACAUGAGGAUCACCCAUGUGGCGAAAGCCUUGGGAGAAGGCGGAAUGCUAC |  |  | 46.7 | 17.2
UGCCGUAGAGGAUAUACAUUGAAUUAGAUUCAUGUAAAACUACAUGAGGAUCACCCAUGUAGAAGGCUAUGGCU | 16.6 | 24.5 |  | 

Sequence | apparent Kd [1] [nM] | apparent Kd [2] [nM] | apparent Kd [3] [nM] | apparent Kd [4] [nM]
UGCAUGGUAGGAUAUACGGAACAUUAGGGUUUGUUAUGUGGACAUGAGGAUCACCCAUGUAGAAGGGCCGUGCU | 45.9 | 72.3 |  | 
GGACGUCACAUUCACAUGAGGAUCACCCAUGUCAAAAGACAUGAGGAUAUGGAUCCUAAUUGGAUCCAGAAGGCAUGGACGUCC |  |  | 1140 | 70.6
CCUAGAUAGGGAGGAUAUCACGACCAUCCCGGCGAUCCAACUACAUGAGGAUCACCCAUGUGGUGUGAGAAGGCCCAAUAAUAG | 220 | 75.4 |  | 
GCAUAUAUAUAAGGAUAUGCAUCACUGAGAAAUUUAGUGAGGAAGAUCACAUGAGGAUCACCCAUGUAGAAGGUAUAUAUGUGC | 8.18 | 46 |  | 
AAAUCCGCUGAGGAUAUCAUGACUGAGAGGUCAUGAGAAGGCGGUACAUGAGGAUCACCCAUGUCUAUGGGCAA | 492 | 454 |  | 
GCGCAAGCAUGAGGAUAUGUAUUAAAUAAUAAUACAGAAGGCAUGUCAAAUGACAUGAGGAUCACCCAUGUUGGCAAAAUGCGC |  |  | 45.8 | 10.5
CUCUGACAUGAGGAUCACCCAUGUGAGGAUAUGAUGCAGCAGUGGUCUACGCUGUGCAUCAGAAGGCACAUGUG | 101 | 33.4 |  | 
GGAACUCAUGUAGGAUAUGCAUGGCGAAGCUACGCAGAAGGACAUGAGGAUCACCCAUGUUCUAGCGUCUGGAGACAGAUGCAA | 174 | 126 |  | 
AUCAGCACGUGAGGAUAUGCGUCACUGCGUCAGCAGUGCGGUAAGAUCACAUGAGGAUCACCCAUGUAGAAGGCACGAGCUGAU | 21.4 | 49.8 |  | 
GCUAGGAUGUGAGGAUAUGCUGAGGAUACUUCAGCAGAAGGCACAUGAGGAUCACCCAUGUACACUUAUCAUAAAUACCCUAGC | 12.7 | 16.2 |  | 
AUCCUGCGAGGAUAUACAUAAUUUUUUUCAUUUUGUUUCGAACAUGAGGAUCACCCAUGUAGAAGGUGCUACAC | 32.1 | 29 |  | 
GGGCCACAUGAGGAUCACCCAUGUAAGGAUAUGCUAGGGAUGGAAAAAAUUUCGCUAGGCAGAAGGUACUAAAG | 32 | 55.6 |  | 
CCGGCGGGAGGAUAUACAUGAGGAUCACCCAUGUGCUUCAGCUAGGAGACUAGCAUUGGUAGAAGGCCCGCCGG | 19 | 160 |  | 
GUAACAUGAGGAUCACCCAUGUAUAGAACACUCAAUAGAUCUGAGGAUAUACUAGAAUUUACGUAGUAGAAGGCAGUGGGUACA |  |  | 64.1 | 33.6
UAGGACUUCGUAGGAUAUGUAUUUGAUUUCUACAUGAGGAUCACCCAUGUUUGCAUUUUUUUUUGACAGAAGGACGUGGUCGAA |  |  | 30.3 | 17.3
UCCUGGCGAGGAUAUACAAAGUUUUUCACGUUUUGUUACGAACAUGAGGAUCACCCAUGUAGAAGGUGCUACUG | 116 | 103 |  | 
UUACUAUUGGAGAAGGGUCCAUCAUAUAGAAGGACAGGAUAUCCAACAUGAGGAUCACCCAUGUGUCACCCAUAUGAGGAUCAC | 41.4 | 82.2 |  | 
GUGCUUGUCGAAGGAUAUGGUUACAUGAGGAUCACCCAUGUUAUGCUUGGAAAAUUGUUUAGUUUCCAGAAGGUCGAUUAGUUG | 19.7 | 17.7 |  | 
